Assay outcomes: PubChem BioAssay, several laboratories
B2AR ag – activates human beta-2 adrenergic receptor causing internalization. actives 0.43% (n = 340,000). Am2.2-beta2AR cells, FAP receptor internalization, flow cytometry. response, % (concentration not given with the values). AID 504454. P07550;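 active means response above a set limit, near 3 SD of response in nonfluorescent compounds, cut at about 42% in these data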
Target sequence (P07550 whole entry, looked up): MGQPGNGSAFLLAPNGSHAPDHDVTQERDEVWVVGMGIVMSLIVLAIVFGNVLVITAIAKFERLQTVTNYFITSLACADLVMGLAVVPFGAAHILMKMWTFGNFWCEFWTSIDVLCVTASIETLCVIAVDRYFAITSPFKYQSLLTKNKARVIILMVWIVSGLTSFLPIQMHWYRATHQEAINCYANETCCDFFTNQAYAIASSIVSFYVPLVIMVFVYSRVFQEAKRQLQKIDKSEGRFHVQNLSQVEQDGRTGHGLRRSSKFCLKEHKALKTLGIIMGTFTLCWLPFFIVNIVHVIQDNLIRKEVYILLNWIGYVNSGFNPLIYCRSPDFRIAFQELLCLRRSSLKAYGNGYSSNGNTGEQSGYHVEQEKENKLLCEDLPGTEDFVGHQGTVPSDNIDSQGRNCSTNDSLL
TNF death inh – inhibitors of TNF-alpha induced necroptosis in Jurkat FADD-/- cells; Jurkat FADD-/- TNF necroptosis rescue, ATP luminescence, 24 h; 0 = TNF only, 100 = no-TNF cells; activation (protection from cell death), % at 10 µM; actives 0.068% (n = 220,000);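 active means activation, meaning protection from cell death, of at least 50% relative to plate controls; inactive means activation below 50%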;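 further: necroptosis triggered by 40 ng/mL TNF-alpha added together with compound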
Dynein transport – blocks dynein driven cargo transport along microtubules. actives 0.47% (n = 220,000). z-score, hits read low. 3617.4 mouse cells, GR-EGFP nuclear translocation imaging; test concentration mostly 20 µM; stimulated with dexamethasone, 1 µM; active compounds read low;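 active means plate z-score of nuclear minus cytoplasmic receptor signal below a set negative limit, without overly bright fluorescence or cell loss, cut at about -3.5 in these data, passing the limit was not always enough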;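 further: z-score of nuclear minus cytoplasmic ring GR-EGFP intensity difference per well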
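Buffer or medium: tet-free medium with charcoal-stripped serum / Also added: dexamethasone agonist, 1.0 µM final, for 30 min / Timing: induction 48 h, compound 1 h, agonist 30 min / Measured by: high-content fluorescence imaging after fixation / Read-out: nuclear-to-cytoplasmic GR-EGFP distribution per well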
MDM2 E3 inh – Mdm2 E3 ligase (human) inhibition. Q00987. cell-based MDM2 ubiquitination luciferase reporter, 2 h; 0 = plate control, 100 = twice control, blank-subtracted. signal enhancement, % at 5 µM. actives 0.11% (n = 210,000). AID 1230;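 active means signal enhancement of 30% or more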;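 further: luminescence tracks abundance of the self-degrading MDM2-luciferase fusion protein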
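system = mammalian cells stably expressing self-ubiquitinating, self-degrading MDM2 E3–luciferase fusion | quantity = 2000 cells per well seeded | incubation = 4 h cell settling then 2 h compound exposure, 37 °C | signal = SteadyLite luminescence, 15 min reagent step | benchmarks = plate control and blank wells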
zVAD death inh – L929 zVAD cell death inhibition. L929 zVAD necroptosis rescue, ATP luminescence, 24 h; with zVAD 60 µM. viability rescue, % at 10 µM. actives 0.38% (n = 220,000);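 active means activation, scaled between plate controls, above about 75%, limit read from the data; inactive means activation under that limit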;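 further: 0% = zVAD with DMSO and 100% = DMSO alone without zVAD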
Beta2AR ag CP1 – agonists of human beta-2 adrenergic receptor | percent response (surface receptor), % at 10 µM | Am2.2-beta2AR cells, FAP surface receptor, flow cytometry; active compounds read low | AID 540358 | shares compounds with B2AR ag | actives 25% (n = 1,100);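 active means surface receptor percent response at or below 58%, roughly 3 SD from nonfluorescent compounds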
FAP fluor counter – fluorescence artifact in beta-2AR agonist FAP counterscreen. shares compounds with B2AR ag. Am2.2 cells, FAP fluorogen flow cytometry; active compounds read low. calls only at 10 µM. 1,100 tested, under 10 active;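 active means percent response below a set limit in fluorescence channel 1 and below 50% in channel 8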
An asterisk follows results filed as active; i = inactive; x = no result shown. Compounds with a hit are over-represented: about 0.97% of the library has one in this group of screens.

SMILES | B2AR ag | TNF death inh | Dynein transport | MDM2 E3 inh | zVAD death inh | Beta2AR ag CP1 | FAP fluor counter
CC(=O)c1cnc2cc(-c3ccc(C)cc3)nn2c1C | -12 | -2 | 1.4 | -24 | 1 | x | x
CC(=O)NCCc1ccc(O)cc1 | 0 | 2 | -1.2 | -29 | 0 | x | x
CC(C)CN(CC(C)C)S(=O)(=O)c1cc([N+](=O)[O-])ccc1N1CCCCCC1 | 52* | -1 | -1.4 | -12 | 0 | 64 | i
O=C(Nc1nnc(-c2ccc(F)cc2)s1)C1CCN(S(=O)(=O)c2ccc(Cl)cc2)CC1 | 1 | 1 | 1.4 | -9 | 0 | x | x
O=C(c1cc2c(ccc3ccccc32)o1)N1CCN(c2ncc(C(F)(F)F)cc2Cl)CC1 | 98* | 1 | 0.55 | -9 | 1 | 13* | i
O=C(Nc1ccc(Nc2ccncc2)cc1)c1ccc(Nc2ccnc3ccc([N+](=O)[O-])cc23)cc1 | 69* | 0 | -0.8 | -7 | 1 | 82 | i
CCOC(=O)C1CCN(C(=O)COC(=O)c2ccccc2OCC)CC1 | 0 | x | x | x | x | x | x
O=C(COC(=O)Cc1cccc(C(F)(F)F)c1)NCc1ccco1 | -1 | x | x | x | x | x | x
C=CCN1C(=O)C(CC(=O)Nc2ccccc2)S/C1=N/c1nccs1 (stereo unspecified) | 1 | 9 | 0.18 | -9 | 0 | x | x
Cc1cc(NC(=O)COC(=O)c2cccc(O)c2)no1 | 15 | 0 | -0.81 | -5 | 18 | x | x
COC(=O)c1cc(NC(=O)Cn2c(=O)oc3ccccc32)cc(C(=O)OC)c1 | 71* | x | x | x | x | 122 | i
O=C(C1CCC1)N1CCN(S(=O)(=O)c2cccc(F)c2)CC1 | -5 | x | x | x | x | x | x
Cc1c(Br)cccc1NC(=O)c1sccc1-n1cccc1 | -6 | 1 | -0.55 | -10 | 1 | x | x
Cc1ccc(C(=O)Nc2cccc(C(F)(F)F)c2)cc1NC(=O)c1c[nH]c2cc(C(F)(F)F)ccc2c1=O | -4 | x | x | x | x | x | x
O=C1/C(=C\c2ccsc2)N2CCC1CC2 | 1 | 8 | -0.31 | -7 | 0 | x | x
CCOC(=O)CSc1ccc(-c2nc3cc(C)c(C)cc3[nH]2)cn1 | 21 | 0 | 0.12 | -26 | 0 | x | x
CCC(=O)n1nc(-c2cccnc2)nc1NCc1cccs1 | -3 | 1 | -1.4 | -11 | 73 | x | x
COc1ccc(Cl)cc1C(=O)N1CCN(c2ccccn2)CC1 | 52* | -1 | 0.71 | 8 | 0 | 124 | i
CCOC(=O)CN1C(=O)N(CC)C(C)=C(C(=O)OC)[C@@H]1c1ccccc1 | -5 | -1 | 0.014 | 10 | -1 | x | x
CCN(c1ccccc1)c1nc2nonc2nc1NCCO | 6 | 0 | 0.55 | -2 | 0 | x | x
O=C(CCN1C(=O)c2cccc3cccc(c23)C1=O)NCC1CCCO1 (stereo unspecified) | 5 | 5 | -0.27 | x | 0 | x | x
C=CCn1c(C(CC)CC)nc2ccccc21 | 6 | -1 | 0.24 | -8 | 0 | x | x
CCN(CC)S(=O)(=O)c1cccc(-n2c(O)c(C=Nc3ccccc3C(=O)O)c3ccccc3c2=O)c1 | 47* | -14 | 2.3 | -3 | 0 | 99 | i
Cc1ccc([N+](=O)[O-])cc1Nc1nc(N2CCOCC2)nc(N2CCOCC2)n1 | 50* | 1 | -0.44 | -7 | 1 | 112 | i
COC(=O)c1cc(OC)c(OC)cc1NC(=S)Nc1cccc(C(C)=O)c1 | -8 | 1 | 0.31 | -13 | 1 | x | x
COc1cc2c(cc1OC)C(c1ccc(-c3ccc(Cl)cc3Cl)o1)=NCC2 | 17 | -18 | 0.55 | -6 | 0 | x | x
Cc1cc(CN(C)C(=O)CC2C(=O)NCCN2Cc2ccc(-c3ccccc3)cc2)on1 (stereo unspecified) | 46* | x | x | x | x | 90 | i
C=CCOC(=O)C1=C(C)NC(SCC)=C(C#N)C1c1ccc(Cl)cc1 (stereo unspecified) | 0 | 1 | 1.8 | -14 | 0 | x | x
